Measurements published in ChEMBL document CHEMBL3297672, “Ingol-type diterpenes from Euphorbia antiquorum with mouse 11β-hydroxysteroid dehydrogenase type 1 inhibition activity” (J Nat Prod, 2014).
Calls of active or inactive are those of the source. No cut-off for these calls is given here.

How the values were obtained:
A549 = test: Cytotoxicity against human A549 cells; assay type: functional, cell-based
HL-60 = test: Cytotoxicity against human HL60 cells; assay type: functional, cell-based
Outline: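 Cytotoxicity against HL-60 cells was read out by the MTT method, following a previously reported protocol.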

[1] = biological target: T1, Tyrosine-protein phosphatase non-receptor type 1 (Homo sapiens, UniProt P18031); test: Inhibition of PTP1B (unknown origin)
T1 sequence (P18031 whole entry): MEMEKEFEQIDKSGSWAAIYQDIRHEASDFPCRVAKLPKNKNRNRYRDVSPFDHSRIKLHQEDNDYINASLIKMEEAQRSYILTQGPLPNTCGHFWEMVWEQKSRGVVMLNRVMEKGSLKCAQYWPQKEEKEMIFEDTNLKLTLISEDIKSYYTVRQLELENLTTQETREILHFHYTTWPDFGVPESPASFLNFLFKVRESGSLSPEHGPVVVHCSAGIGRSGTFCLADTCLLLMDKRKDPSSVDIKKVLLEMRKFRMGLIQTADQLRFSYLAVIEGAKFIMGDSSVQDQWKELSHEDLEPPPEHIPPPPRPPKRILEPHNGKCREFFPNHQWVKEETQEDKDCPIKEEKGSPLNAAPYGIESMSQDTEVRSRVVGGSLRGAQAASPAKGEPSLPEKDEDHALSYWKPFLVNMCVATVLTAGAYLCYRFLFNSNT

[2] = biological target: 11-beta-hydroxysteroid dehydrogenase 1 (Homo sapiens) (UniProt P28845); test: Inhibition of human 11beta-HSD1 expressed in HEK293 cells assessed as inhibition of [3H]cortisone to [3H]cortisol conversion by SPA; assay type: cell-based
Outline: (§1)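 Scintillation proximity assay against human or mouse 11β-HSD1 enzyme activity, using microsomes containing the enzyme. Glycyrrhetinic acid was the positive control.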

[3] = biological target: 11-beta-hydroxysteroid dehydrogenase 1 (Mus musculus, UniProt P50172); test: Inhibition of mouse 11beta-HSD1 expressed in HEK293 cells assessed as inhibition of [3H]cortisone to [3H]cortisol conversion by SPA; assay type: cell-based; outline: as §1
Chain of 11-beta-hydroxysteroid dehydrogenase 1 (P50172 whole entry): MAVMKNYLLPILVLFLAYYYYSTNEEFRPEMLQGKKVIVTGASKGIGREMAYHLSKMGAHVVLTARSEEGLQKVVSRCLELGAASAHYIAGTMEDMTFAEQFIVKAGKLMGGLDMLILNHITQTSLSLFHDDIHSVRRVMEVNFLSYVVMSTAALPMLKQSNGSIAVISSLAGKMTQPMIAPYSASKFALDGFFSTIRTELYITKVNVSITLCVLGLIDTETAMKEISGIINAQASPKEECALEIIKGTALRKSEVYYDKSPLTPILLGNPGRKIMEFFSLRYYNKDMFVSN

Chain of 11-beta-hydroxysteroid dehydrogenase 1 (Homo sapiens) (P28845 whole entry, looked up): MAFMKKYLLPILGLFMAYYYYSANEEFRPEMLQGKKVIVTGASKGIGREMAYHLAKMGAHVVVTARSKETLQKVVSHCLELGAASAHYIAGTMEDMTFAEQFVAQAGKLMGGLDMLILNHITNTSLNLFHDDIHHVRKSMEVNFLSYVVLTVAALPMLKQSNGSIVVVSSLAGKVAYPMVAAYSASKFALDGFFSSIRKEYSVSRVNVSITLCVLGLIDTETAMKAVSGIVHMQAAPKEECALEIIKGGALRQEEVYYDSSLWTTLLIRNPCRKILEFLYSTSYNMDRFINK

SMILES	IC50 (A549) [µM]	IC50 (HL-60) [µM]	IC50 [1] [µM]	inhibition [2]	IC50 [3] [µM]
CO[C@@H]1[C@H]2[C@@H]([C@@H](OC(C)=O)[C@@H](C)C(=O)[C@@]34C[C@H](C)[C@H](OC(C)=O)[C@]3(/C=C(\CO)[C@H]1OC(=O)c1ccccc1)O4)C2(C)C	> 10	> 10	> 10		
C/C=C(\C)C(=O)O[C@@H]1/C(C)=C/[C@@]23O[C@@]2(C[C@H](C)[C@@H]3OC(C)=O)C(=O)[C@H](C)[C@H](OC(C)=O)[C@@H]2[C@H]([C@H]1OC(C)=O)C2(C)C	> 10	> 10	> 10	inactive	
CC(=O)O[C@H]1[C@@H](C)C[C@@]23O[C@@]12/C=C(\C)[C@@H](O)[C@H](OC(=O)c1ccccc1)[C@H]1[C@@H]([C@@H](O)[C@@H](C)C3=O)C1(C)C	> 10	> 10	> 10	inactive	
CO[C@@H]1[C@H]2[C@@H]([C@@H](O)[C@@H](C)C(=O)[C@@]34C[C@H](C)[C@H](OC(C)=O)[C@]3(/C=C(\C)[C@H]1OC(=O)c1ccccc1)O4)C2(C)C	> 10	> 10	> 10		
CCC(C)C(=O)O[C@@H]1[C@H]2[C@@H]([C@@H](OC(C)=O)[C@@H](C)C(=O)[C@@]34C[C@H](C)[C@H](O)[C@]3(/C=C(\C)[C@H]1OC(C)=O)O4)C2(C)C (some centres not stated)	> 10	> 10	> 10	inactive	6.4
C/C=C(/C)C(=O)O[C@@H]1/C(C)=C/[C@@]23O[C@@]2(C[C@H](C)[C@@H]3OC(C)=O)C(=O)[C@H](C)[C@H](OC(C)=O)[C@@H]2[C@H]([C@H]1OC)C2(C)C	> 10	> 10	> 10	inactive	
C/C=C(/C)C(=O)O[C@@H]1/C(CO)=C/[C@@]23O[C@@]2(C[C@H](C)[C@@H]3OC(C)=O)C(=O)[C@H](C)[C@H](OC(C)=O)[C@@H]2[C@H]([C@H]1OC)C2(C)C	> 10	> 10	> 10	inactive	12
CCC(C)C(=O)O[C@@H]1[C@H]2[C@@H]([C@@H](OC(C)=O)[C@@H](C)C(=O)[C@@]34C[C@H](C)[C@H](OC(C)=O)[C@]3(/C=C(\C)[C@H]1O)O4)C2(C)C (some centres not stated)	> 10	> 10	> 10	inactive	
C=C(C(=O)O[C@@H]1/C(C)=C/[C@@]23O[C@@]2(C[C@H](C)[C@@H]3OC(C)=O)C(=O)[C@H](C)[C@H](OC(C)=O)[C@@H]2[C@H]([C@H]1OC)C2(C)C)C(C)O (some centres not stated)	> 10	> 10	> 10	inactive	
C/C=C(/C)C(=O)O[C@@H]1/C(C)=C/[C@@]23O[C@@]2(C[C@H](C)[C@@H]3O)C(=O)[C@H](C)[C@H](O)[C@@H]2[C@H]([C@H]1OC)C2(C)C	> 10	> 10	> 10		
C/C=C(/C)C(=O)O[C@@H]1/C(C)=C/[C@@]23O[C@@]2(C[C@@H](C)[C@H]3O)C(=O)[C@H](C)[C@H](OC(C)=O)[C@@H]2[C@H]([C@H]1OC)C2(C)C	> 10	> 10	> 10	inactive	
CC(=O)O[C@@H]1[C@@H]2[C@H]([C@@H](OC(=O)c3cccnc3)[C@H](OC(=O)c3ccccc3)/C(C)=C/[C@@]34O[C@@]3(C[C@H](C)[C@@H]4OC(C)=O)C(=O)[C@@H]1C)C2(C)C	> 10	> 10	> 10	inactive	0.41
CO[C@@H]1[C@H]2[C@@H]([C@@H](OC(C)=O)[C@@H](C)C(=O)[C@@]34C[C@H](C)[C@H](OC(C)=O)[C@]3(/C=C(\C)[C@H]1OC(=O)[C@@]1(C)O[C@@H]1C)O4)C2(C)C	> 10	> 10	> 10		
C/C=C(/C)C(=O)O[C@@H]1/C(C)=C/[C@@]23O[C@@]2(C[C@H](C)[C@@H]3O)C(=O)[C@H](C)[C@H](OC(C)=O)[C@@H]2[C@H]([C@H]1OC)C2(C)C	> 10	> 10	> 10	inactive	
CCC(C)C(=O)O[C@@H]1[C@H]2[C@@H]([C@@H](OC(C)=O)[C@@H](C)C(=O)[C@@]34C[C@@H](C)[C@@H](OC(C)=O)[C@]3(/C=C(\C)[C@H]1O)O4)C2(C)C (some centres not stated)	> 10	> 10	> 10	inactive	
CO[C@@H]1[C@H]2[C@@H]([C@@H](OC(C)=O)[C@@H](C)C(=O)[C@@]34C[C@H](C)[C@H](OC(C)=O)[C@]3(/C=C(\C)[C@H]1OC(=O)[C@]1(C)O[C@@H]1C)O4)C2(C)C	> 10	> 10	> 10	inactive	
CO[C@@H]1[C@H]2[C@@H]([C@@H](OC(C)=O)[C@@H](C)C(=O)[C@@]34C[C@H](C)[C@H](O)[C@]3(/C=C(\C)[C@H]1OC(=O)c1ccccc1)O4)C2(C)C	> 10	> 10	> 10	inactive	
C/C=C(/C)C(=O)O[C@@H]1/C(C=O)=C/[C@@]23O[C@@]2(C[C@H](C)[C@@H]3OC(C)=O)C(=O)[C@H](C)[C@H](OC(C)=O)[C@@H]2[C@H]([C@H]1OC)C2(C)C	> 10	> 10	> 10		
C/C=C(/C)C(=O)O[C@@H]1/C(C)=C/[C@@]23O[C@@]2(C[C@@H](C)[C@H]3O)C(=O)[C@H](C)[C@H](O)[C@@H]2[C@H]([C@H]1OC)C2(C)C		> 10	> 10		
